The nature of data set [1]: Toxicity against RBC assessed as hemolytic activity. The conditions noted are these: erythrocyte. Type of data set: cell-based. Put shortly: (§1)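 Donor whole blood in heparin/ACD was chilled to 4°C, pelleted at 1000g and washed three times in phosphate/NaCl/HEPES buffer, then resuspended in PBS. Cells were mixed 1:1 with serial dilutions in PBS and held 1 h at 37°C, then spun. Diluted supernatant was read at 540 nm against buffer, with percent lysis set against 1% Triton X-100.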

Data set [2] is described as follows: Toxicity against RBC assessed as hemolytic activity at 1 to 2 mM. The conditions noted are these: red blood cells (RBC); read-out: Activity. Format: cell-based, Erythrocyte. Put shortly:
as §1

The test system of data set [3] is Escherichia coli. Briefly: Antibacterial activity against Escherichia coli MG1655 after 20 hrs. Format: functional. Summed up: (§2)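 Broth microdilution MIC: exponential-phase bacteria at 10^5 to 10^6 CFU/ml in Mueller-Hinton broth. Compound serial dilutions made in PBS and mixed 1:1 by volume with the cells, so broth is 50% v/v. Incubated 20 hours at 37°C, and the minimum inhibitory concentration was recorded.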

The nature of data set [4]: Therapeutic index, ratio of MHC for RBC to MIC for Bacillus subtilis ATCC 6051. The conditions noted are these: red blood cells (RBC); read-out: TI. Put shortly: (§3)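 Ratio of MHC to MIC. MIC: exponential-phase B. subtilis ATC6051 or E. coli MG1655 at 10^5–10^6 CFU/ml in Mueller-Hinton broth, mixed 1:1 with serial dilutions in PBS (50% v/v broth), 20 h at 37°C. MHC: lowest concentration giving ≥2% lysis of washed donor red cells after 1 h at 37°C.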

Data set [5] can be described thus: Toxicity against bovine BAEC cells. Format: cell-based, Bos taurus. The conditions noted are these: cattle. Put shortly: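 Bovine aortic endothelial cells, passage 4–15, grown in DMEM with 10% FBS. Lipoplexes made with or without DOPE at several charge ratios up to 12 were added in serum-free OptiMem for 2 h at 37°C, then replaced with growth medium. About 20 h later, viability was read as ATP luminescence (CellTiter-Glo, 30 min), normalised to naked plasmid DNA, n = 8.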

The nature of data set [6]: Therapeutic index, ratio of MHC for RBC to MIC for Escherichia coli MG1655. The conditions noted are these: red blood cells (RBC); read-out: TI. Put shortly:
as §3

The test system of data set [7] is Bacillus subtilis. Briefly: Antibacterial activity against Bacillus subtilis ATCC 6051 after 20 hrs. Format: functional. Put shortly:
as §2

Data set [8] has as its system Escherichia coli. Briefly: Antibacterial activity against Escherichia coli MG1655 at 20 uM after 4 hrs. Format: functional, organism-based. The conditions noted are these: 50 uM, in the assay text read “50 uM” for “20 uM”. Summed up: (§4)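 Killing assay: exponential-phase bacteria suspended in PBS at 10^5–10^6 CFU/ml and preincubated for 1 hour at 37°C. Compound added and exposure lasted 4 hours. Samples were taken, diluted in four ten-fold steps in PBS and plated on agar overnight at 37°C. Colonies were counted manually and averages plotted on a log scale.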

Data set [9] relates to Bacillus subtilis. Briefly: Antibacterial activity against Bacillus subtilis ATCC 6051 at 20 uM after 4 hrs. Format: functional, organism-based. The conditions noted are these: ATC6051. Summed up:
as §4

The nature of data set [10]: Toxicity against RBC assessed as hemolytic activity at 2 mM. Format: cell-based. The conditions noted are these: erythrocyte, 2000 µM. Put shortly: as §1

Values after ≈ are worked out from the molar mass of the structure shown. Active and inactive are the calls of the source. The rule behind the calls is not given here.

Regarding `C[C@H](CCC(=O)NCCCNCCCCNCCCN)[C@H]1CC[C@H]2[C@@H]3CC=C4C[C@@H](O)CC[C@]4(C)[C@H]3CC[C@]12C`, the MHC in data set [1] was 1000 µM. Further, the hemolysis at up to 2000 µM in data set [2] is 30%. Further, the MIC (usually the lowest concentration found to suppress growth) with Escherichia coli [3] (MG1655, 20 h) turned out to be 115 µM (≈ 64.3 µg/mL); against Bacillus subtilis [7] (ATC6051, 20 h), 57 µM (≈ 31.9 µg/mL). Moreover, the selectivity ratio in data set [4] amounted to 18; in [6], 9. Besides, the Activity result in data set [5] is listed as “Toxic”.

With `C[C@H](CCC(=O)NCCCNCCCCNCCCN)[C@H]1CC[C@H]2[C@@H]3[C@H](O)C[C@@H]4C[C@H](O)CC[C@]4(C)[C@H]3C[C@H](O)[C@]12C`, the MHC in data set [1] turned out to be 500 µM. Moreover, the hemolysis at up to 2000 µM in data set [2] amounted to 30%. Moreover, the MIC was more than 432 µM in the data set on Escherichia coli [3] (MG1655, 20 h) and more than 432 µM in the data set with Bacillus subtilis [7] (ATC6051, 20 h). The selectivity ratio in data set [4] and in data set [6] was less than 1 throughout.

With `C[C@H](CCC(=O)NCCCNCCCCNCCCN)[C@H]1CCC2=C3CC[C@@H]4C[C@H](O)CC[C@]4(C)[C@H]3C[C@H](O)[C@@]21C`, the result with Escherichia coli [8] and in the data set with Bacillus subtilis [9] was Active. For the same compound, the MHC in [1] turned out to be 500 µM. Besides, the hemolysis at up to 2000 µM in [2] was 30%. For the same compound, the MIC against Escherichia coli [3] (MG1655, 20 h) is 111 µM (≈ 63.8 µg/mL); in the data set with Bacillus subtilis [7] (ATC6051, 20 h), 28 µM (≈ 16.1 µg/mL). For the same compound, the selectivity ratio stood at 18 in data set [4] and 5 in [6].

On to POLYMYXIN B, for which the MIC with Escherichia coli [3] is 6 µM; in the data set on Bacillus subtilis [7] (ATC6051), 1 µM.

Turning to `C[C@H](CCC(=O)NCCCNCCCCNCCCN)[C@H]1CC[C@H]2[C@@H]3CC[C@@H]4C[C@H](O)CC[C@]4(C)[C@H]3CC[C@]12C`, the outcome in the data set on Escherichia coli [8] and in the data set with Bacillus subtilis [9] was Active. The MHC in [1] was 500 µM. The hemolysis at up to 2000 µM in data set [2] worked out at 30%. Further, the minimal inhibitory concentration (MIC) came out at 228 µM (≈ 128 µg/mL) with Escherichia coli [3] (MG1655, 20 h) and 57 µM (≈ 32 µg/mL) in the data set on Bacillus subtilis [7] (ATC6051, 20 h). Besides, the selectivity ratio in [4] was 9; in data set [6] it was 2.

Consider `C[C@H](CCC(=O)NCCCNCCCCNCCCNC(=O)CC[C@H](C)[C@@H]1CC[C@@H]2[C@@H]3[C@@H](C[C@@H](O)[C@]21C)[C@]1(C)CC[C@H](O)C[C@@H]1C[C@@H]3O)[C@H]1CC[C@H]2[C@@H]3[C@H](O)C[C@@H]4C[C@H](O)CC[C@]4(C)[C@H]3C[C@H](O)[C@]12C`, for which the MHC in data set [1] came out at 250 µM. Further, the MIC against Escherichia coli [3] (MG1655, 20 h) turned out to be 16 µM (≈ 15.7 µg/mL); with Bacillus subtilis [7] (ATC6051, 20 h), 4 µM (≈ 3.93 µg/mL). Besides, the selectivity ratio in data set [4] stood at 61; in [6], 15. Moreover, the Activity result in data set [10] is on record as “Toxic”.

Values taken from ChEMBL document CHEMBL1139239, “A series of cationic sterol lipids with gene transfer and bactericidal activity” (Bioorg Med Chem, 2009).
